ChEMBL document CHEMBL4689842, “EUbOPEN Chemogenomics Library wave 1” (2021)

What was measured:
Type in all cases: toxicity, cell-based
HEK-293T [1] = test: Multiplex assay against HEK293T; settings: human;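 as to Population Tubulin-Different-Phenotype (%): share of the cells with healthy nuclei that show this phenotype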
Summary of the method: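 Live cells were stained at seeding with Hoechst33342, BioTracker Green Microtubule Cytoskeleton Dye, MitoTracker Red and Annexin V Alexa Fluor 680. Following compound addition, they were imaged on a CQ1 microscope at 37°C and 5% CO2 and gated by CellPathfinder machine learning into Hoechst high-intensity objects or normal cells, with normal cells split into healthy, pyknosed or fragmented nuclei and pyknosed cells into mitotic or apoptotic. Tubulin, mitochondrial-mass and membrane-permeability phenotypes are per cents of healthy-nucleus cells.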

HEK-293T [2] = test: Incucyte cell viability with HEK293T; settings: human, 10 µM, compound concentration 10 uM; also: filed as whole numbers so only -1 and 0 and 1 occur
Fibroblast = test: Incucyte cell viability with human fibroblast; settings: 10 µM, compound concentration 10 uM; also: filed as whole numbers so only -1 and 0 and 1 occur
[3] = 12 h, 1 µM, compound concentration 1 uM, replicate 1
[4] = 12 h, 1 µM, compound concentration 1 uM, replicate 2
[5] = 12 h, 10 µM, compound concentration 10 uM, replicate 1
[6] = 12 h, 10 µM, compound concentration 10 uM, replicate 2
[7] = 24 h, 1 µM, compound concentration 1 uM, replicate 1
[8] = 24 h, 1 µM, compound concentration 1 uM, replicate 2
[9] = 24 h, 10 µM, compound concentration 10 uM, replicate 1
[10] = 24 h, 10 µM, compound concentration 10 uM, replicate 2
[11] = 48 h, 1 µM, compound concentration 1 uM, replicate 1
[12] = 48 h, 1 µM, compound concentration 1 uM, replicate 2
[13] = 48 h, 10 µM, compound concentration 10 uM, replicate 1
[14] = 48 h, 10 µM, compound concentration 10 uM, replicate 2
[15] = 0 h, replicate number 1, timepoint 0 hours

CNc1oc(-c2cccc3ccccc23)nc1C#N
Population Apoptotic (%) (HEK-293T [1]; [3]): 59% | Population Fragmented Nuclei (%) (HEK-293T [1]; [3]): 14% | Population Healthy Nuclei (%) (HEK-293T [1]; [3]): 60% | Population Hoechst High Intensity Objects (%) (HEK-293T [1]; [3]): 30% | Population Membrane Permeable-Phenotype (%) (HEK-293T [1]; [3]): 3% | Population Mitochondria Different-Phenotype (%) (HEK-293T [1]; [3]): 62% | Population Mitotic Cells (%) (HEK-293T [1]; [3]): 40% | Population Normal (%) (HEK-293T [1]; [3]): 69% | Population Pyknosed Nuclei (%) (HEK-293T [1]; [3]): 25% | Population Tubulin-Different-Phenotype (%) (HEK-293T [1]; [3]): 31% | Total Cell Count (HEK-293T [1]; [3]): 276 | Population Apoptotic (%) (HEK-293T [1]; [4]): 14% | Population Fragmented Nuclei (%) (HEK-293T [1]; [4]): 8% | Population Healthy Nuclei (%) (HEK-293T [1]; [4]): 61% | Population Hoechst High Intensity Objects (%) (HEK-293T [1]; [4]): 11% | Population Membrane Permeable-Phenotype (%) (HEK-293T [1]; [4]): 8% | Population Mitochondria Different-Phenotype (%) (HEK-293T [1]; [4]): 16% | Population Mitotic Cells (%) (HEK-293T [1]; [4]): 85% | Population Normal (%) (HEK-293T [1]; [4]): 88% | Population Pyknosed Nuclei (%) (HEK-293T [1]; [4]): 29% | Population Tubulin-Different-Phenotype (%) (HEK-293T [1]; [4]): 12% | Total Cell Count (HEK-293T [1]; [4]): 270 | Population Apoptotic (%) (HEK-293T [1]; [5]): 41% | Population Fragmented Nuclei (%) (HEK-293T [1]; [5]): 83% | Population Healthy Nuclei (%) (HEK-293T [1]; [5]): 15% | Population Hoechst High Intensity Objects (%) (HEK-293T [1]; [5]): 41% | Population Membrane Permeable-Phenotype (%) (HEK-293T [1]; [5]): 0% | Population Mitochondria Different-Phenotype (%) (HEK-293T [1]; [5]): 1% | Population Mitotic Cells (%) (HEK-293T [1]; [5]): 58% | Population Normal (%) (HEK-293T [1]; [5]): 58% | Population Pyknosed Nuclei (%) (HEK-293T [1]; [5]): 1% | Population Tubulin-Different-Phenotype (%) (HEK-293T [1]; [5]): 0% | Total Cell Count (HEK-293T [1]; [5]): 2858 | Population Apoptotic (%) (HEK-293T [1]; [6]): 25% | Population Fragmented Nuclei (%) (HEK-293T [1]; [6]): 86% | Population Healthy Nuclei (%) (HEK-293T [1]; [6]): 12% | Population Hoechst High Intensity Objects (%) (HEK-293T [1]; [6]): 47% | Population Membrane Permeable-Phenotype (%) (HEK-293T [1]; [6]): 4% | Population Mitochondria Different-Phenotype (%) (HEK-293T [1]; [6]): 2% | Population Mitotic Cells (%) (HEK-293T [1]; [6]): 75% | Population Normal (%) (HEK-293T [1]; [6]): 52% | Population Pyknosed Nuclei (%) (HEK-293T [1]; [6]): 0% | Population Tubulin-Different-Phenotype (%) (HEK-293T [1]; [6]): 1% | Total Cell Count (HEK-293T [1]; [6]): 2861 | Population Apoptotic (%) (HEK-293T [1]; [7]): 38% | Population Fragmented Nuclei (%) (HEK-293T [1]; [7]): 17% | Population Healthy Nuclei (%) (HEK-293T [1]; [7]): 64% | Population Hoechst High Intensity Objects (%) (HEK-293T [1]; [7]): 29% | Population Membrane Permeable-Phenotype (%) (HEK-293T [1]; [7]): 6% | Population Mitochondria Different-Phenotype (%) (HEK-293T [1]; [7]): 41% | Population Mitotic Cells (%) (HEK-293T [1]; [7]): 61% | Population Normal (%) (HEK-293T [1]; [7]): 70% | Population Pyknosed Nuclei (%) (HEK-293T [1]; [7]): 17% | Population Tubulin-Different-Phenotype (%) (HEK-293T [1]; [7]): 25% | Total Cell Count (HEK-293T [1]; [7]): 325 | Population Apoptotic (%) (HEK-293T [1]; [8]): 32% | Population Fragmented Nuclei (%) (HEK-293T [1]; [8]): 6% | Population Healthy Nuclei (%) (HEK-293T [1]; [8]): 79% | Population Hoechst High Intensity Objects (%) (HEK-293T [1]; [8]): 14% | Population Membrane Permeable-Phenotype (%) (HEK-293T [1]; [8]): 15% | Population Mitochondria Different-Phenotype (%) (HEK-293T [1]; [8]): 8% | Population Mitotic Cells (%) (HEK-293T [1]; [8]): 67% | Population Normal (%) (HEK-293T [1]; [8]): 85% | Population Pyknosed Nuclei (%) (HEK-293T [1]; [8]): 13% | Population Tubulin-Different-Phenotype (%) (HEK-293T [1]; [8]): 26% | Total Cell Count (HEK-293T [1]; [8]): 316 | Population Apoptotic (%) (HEK-293T [1]; [9]): 15% | Population Fragmented Nuclei (%) (HEK-293T [1]; [9]): 83% | Population Healthy Nuclei (%) (HEK-293T [1]; [9]): 15% | Population Hoechst High Intensity Objects (%) (HEK-293T [1]; [9]): 40% | Population Membrane Permeable-Phenotype (%) (HEK-293T [1]; [9]): 0% | Population Mitotic Cells (%) (HEK-293T [1]; [9]): 84% | Population Normal (%) (HEK-293T [1]; [9]): 59% | Population Pyknosed Nuclei (%) (HEK-293T [1]; [9]): 0% | Population Tubulin-Different-Phenotype (%) (HEK-293T [1]; [9]): 0% | Total Cell Count (HEK-293T [1]; [9]): 2556 | Population Apoptotic (%) (HEK-293T [1]; [10]): 13% | Population Fragmented Nuclei (%) (HEK-293T [1]; [10]): 88% | Population Healthy Nuclei (%) (HEK-293T [1]; [10]): 10% | Population Hoechst High Intensity Objects (%) (HEK-293T [1]; [10]): 48% | Population Membrane Permeable-Phenotype (%) (HEK-293T [1]; [10]): 4% | Population Mitochondria Different-Phenotype (%) (HEK-293T [1]; [10]): 1% | Population Mitotic Cells (%) (HEK-293T [1]; [10]): 86% | Population Normal (%) (HEK-293T [1]; [10]): 51% | Population Pyknosed Nuclei (%) (HEK-293T [1]; [10]): 1% | Population Tubulin-Different-Phenotype (%) (HEK-293T [1]; [10]): 3% | Total Cell Count (HEK-293T [1]; [10]): 2734 | Population Apoptotic (%) (HEK-293T [1]; [11]): 39% | Population Fragmented Nuclei (%) (HEK-293T [1]; [11]): 14% | Population Healthy Nuclei (%) (HEK-293T [1]; [11]): 78% | Population Hoechst High Intensity Objects (%) (HEK-293T [1]; [11]): 32% | Population Membrane Permeable-Phenotype (%) (HEK-293T [1]; [11]): 2% | Population Mitochondria Different-Phenotype (%) (HEK-293T [1]; [11]): 17% | Population Mitotic Cells (%) (HEK-293T [1]; [11]): 60% | Population Normal (%) (HEK-293T [1]; [11]): 67% | Population Pyknosed Nuclei (%) (HEK-293T [1]; [11]): 7% | Population Tubulin-Different-Phenotype (%) (HEK-293T [1]; [11]): 17% | Total Cell Count (HEK-293T [1]; [11]): 470 | Population Apoptotic (%) (HEK-293T [1]; [12]): 18% | Population Fragmented Nuclei (%) (HEK-293T [1]; [12]): 8% | Population Healthy Nuclei (%) (HEK-293T [1]; [12]): 84% | Population Hoechst High Intensity Objects (%) (HEK-293T [1]; [12]): 14% | Population Membrane Permeable-Phenotype (%) (HEK-293T [1]; [12]): 7% | Population Mitochondria Different-Phenotype (%) (HEK-293T [1]; [12]): 3% | Population Mitotic Cells (%) (HEK-293T [1]; [12]): 81% | Population Normal (%) (HEK-293T [1]; [12]): 85% | Population Pyknosed Nuclei (%) (HEK-293T [1]; [12]): 6% | Population Tubulin-Different-Phenotype (%) (HEK-293T [1]; [12]): 14% | Total Cell Count (HEK-293T [1]; [12]): 536 | Population Apoptotic (%) (HEK-293T [1]; [13]): 15% | Population Fragmented Nuclei (%) (HEK-293T [1]; [13]): 82% | Population Healthy Nuclei (%) (HEK-293T [1]; [13]): 16% | Population Hoechst High Intensity Objects (%) (HEK-293T [1]; [13]): 43% | Population Membrane Permeable-Phenotype (%) (HEK-293T [1]; [13]): 0% | Population Mitochondria Different-Phenotype (%) (HEK-293T [1]; [13]): 0% | Population Mitotic Cells (%) (HEK-293T [1]; [13]): 85% | Population Normal (%) (HEK-293T [1]; [13]): 56% | Population Pyknosed Nuclei (%) (HEK-293T [1]; [13]): 1% | Population Tubulin-Different-Phenotype (%) (HEK-293T [1]; [13]): 0% | Total Cell Count (HEK-293T [1]; [13]): 2084 | Population Apoptotic (%) (HEK-293T [1]; [14]): 16% | Population Fragmented Nuclei (%) (HEK-293T [1]; [14]): 84% | Population Healthy Nuclei (%) (HEK-293T [1]; [14]): 14% | Population Hoechst High Intensity Objects (%) (HEK-293T [1]; [14]): 52% | Population Membrane Permeable-Phenotype (%) (HEK-293T [1]; [14]): 1% | Population Mitotic Cells (%) (HEK-293T [1]; [14]): 83% | Population Normal (%) (HEK-293T [1]; [14]): 47% | Population Tubulin-Different-Phenotype (%) (HEK-293T [1]; [14]): 1% | Total Cell Count (HEK-293T [1]; [14]): 2135 | Growth Rate (HEK-293T [2]; [15]): 0 | Growth Rate (HEK-293T [2]; 12 h, replicate number 1, timepoint 12 hours): 1 | Growth Rate (HEK-293T [2]; 18 h, replicate number 1, timepoint 18 hours): 1 | Growth Rate (HEK-293T [2]; 24 h, replicate number 1, timepoint 24 hours): 1 | Growth Rate (Fibroblast; [15]): 0 | Growth Rate (Fibroblast; 6 h, replicate number 2, timepoint 6 hours): 1
